Measurements published in article PMC9673813 (International Journal of Nanomedicine, 2022).
In brackets after ≈: the same amount, converted by molar mass. Read-outs that look alike come from different tables or passages of the source.

Key:
[1] = In vitro release investigation; format: physicochemical
How it was run: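 Test formulation (1 mL, 200 ug/mL) was placed in a dialysis bag (8000–14,000 Da) in 200 mL PBS with 0.2% Tween-80, at 37 °C and 120 r/min. 3 mL of medium was withdrawn and replaced at 0.25–168 h. Samples were centrifuged at 8000 r/min for 10 min, and supernatant was analysed by HPLC for cumulative release. Data were fitted to zero-order, first-order and Higuchi models, with r² calculated; n=3.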

In vivo acute toxicity = experiment: In vivo acute toxicity; parameters: species or system BALB/c mice; conditions: single i.p. 40 mg/kg
How it was run: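 Female BALB/c mice, 7 weeks, 20 ± 3 g, n=10/group, received a single intraperitoneal 40 mg/kg dose; saline control at equal volume. Status and deaths were recorded daily, and survival was followed over 10 days. Heart, liver and kidney from three randomly selected mice per group were H&E-stained for pathology.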

[2] = test system: normal hepatocyte cell line L02; experiment: In vitro cytotoxicity assay; format: cell-based
How it was run: (§1)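 Cells grown in high-glucose DMEM with 10% FBS and 1% penicillin/streptomycin at 37°C, 5% CO2. Log-phase cells trypsinized, seeded at 5×10³/well, grown 24 h. Test formulations and blank nanoparticles added at 5, 10, 20, 40, 80 ug/mL for 24, 48, 72 or 96 h. MTT (5 mg/mL stock) added for 3–4 h, formazan dissolved in DMSO, A490 read. Inhibition rate calculated from blank-, control- and test-well OD. Dose–effect curves plotted; n=3.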

[3] = In vivo cumulative toxicity; parameters: species or system BALB/c mice
MCF-7 tumor = experiment: In vivo antitumor assessment in MCF-7 tumor-bearing nude mice; parameters: species or system BALB/c nude mice
How it was run: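 Female BALB/c nude mice, 4 weeks old, were inoculated in the left armpit with 0.1 mL MCF-7 suspension (3 × 10⁷ cells/mL). Dosing started at ~100 mm³ (n=10/group; saline control): 10 mg/kg intraperitoneally every 3 days for 20 days. Body weight and tumor volume (V = π/6·AB²) were measured every 3 days, and deaths tallied every 5 days. Tumors were weighed on day 20; IR = 1 − drug/control tumor weight. Procedures were blinded.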

[4] = test system: breast cancer cell line MCF-7; experiment: In vitro cytotoxicity assay; format: cell-based; conditions: Homo sapiens
How it was run: as §1

[5] = Pharmacokinetics in SD rats; format: in vivo; conditions: 10 mg/kg
How it was run: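 SD rats (n=5/group) were injected with 10 mg/kg. Blood (0.3 mL) was collected at 0.08–120 h into heparin tubes and centrifuged. Plasma (100 μL) was extracted with methanol:ethyl acetate 10:90 and analysed by HPLC: C18 column, acetonitrile–phosphate water pH 4.0 65:35, 0.8 mL/min, 30 °C, 227 nm. Results are mean ± SEM.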

CC(=O)O[C@H]1C(=O)[C@@]2(C)[C@H]([C@H](OC(=O)c3ccccc3)[C@]3(O)C[C@H](OC(=O)[C@H](O)[C@@H](NC(=O)c4ccccc4)c4ccccc4)C(C)=C1C3(C)C)[C@]1(OC(C)=O)CO[C@@H]1C[C@@H]2O [PTX, Paclitaxel]
release model that the in vitro release behavior accords with [1]: first-order model
cumulative release rate at 24 h ([1]; PBS with 0.2% Tween-80, 37 °C, 24 h): over 60%
First-Order Equation k1 ([1]; rate constant of release): 0.0711
Higuchi's Equation kh ([1]; rate constant of release): 7.2999
Zero Order Equation k0 ([1]; rate constant of release): 0.5097
pathology of heart, liver and kidney tissues (H&E), acute toxicity (In vivo acute toxicity): severe necrosis
mouse deaths in acute toxicity trial (In vivo acute toxicity; n=10): 10 mice all died within 5 h
IC50 ([2]; 24 h, read-out: IC50 24 h): > 80 µg/mL
IC50 ([2]; 48 h, read-out: IC50 48 h): > 80 µg/mL
IC50 ([2]; 72 h, read-out: IC50 72h): 36.9 ± 3.18 µg/mL (≈ 43.2 µM)
IC50 ([2]; 96 h, read-out: IC50 96h): 17.3 ± 0.83 µg/mL (≈ 20.3 µM)
inhibition at 10 µg/mL ([2]; 96 h, read-out: inhibitory rate on cell growth higher than PTX-SLN@CUD): 40.1%
pathology of heart, liver and kidney tissues (H&E), cumulative toxicity ([3]; 10 mg/kg i.p. every three days for 60 days): Some damage to cells and muscle fibers
mouse deaths within 60 days / throughout the experiment, cumulative toxicity ([3]; 10 mg/kg i.p. every three days for 60 days, n=10): all mice in this group died
mouse deaths within seven days, cumulative toxicity ([3]; 10 mg/kg i.p. every three days, n=10): three mice died
deaths / survival of tumor-bearing nude mice during the test (MCF-7 tumor; 10 mg/kg i.p. every three days, 20 days): death of three nude mice
tumor volume at 20 days / end of trial (MCF-7 tumor; 10 mg/kg i.p. every three days, day 20): 1000 mm^3
tumor inhibition rate (MCF-7 tumor; 10 mg/kg i.p. every three days, day 20, by tumor weight): 32.93%
change of average body weight of nude mice (MCF-7 tumor; 10 mg/kg, 20 days versus beginning): significant decrease
cancer cell necrosis (H&E staining of tumors) (MCF-7 tumor; 10 mg/kg, after 20 days): 25%
IC50 ([4]; MCF7, 24 h, read-out: IC50 24 h): > 80 µg/mL
IC50 ([4]; MCF7, 48 h, read-out: IC50 48 h): 64.3 ± 5.73 µg/mL (≈ 75.3 µM)
IC50 ([4]; MCF7, 72 h, read-out: IC50 72h): 26.2 ± 2.68 µg/mL (≈ 30.7 µM)
IC50 ([4]; MCF7, 96 h, read-out: IC50 96h): 12.7 ± 0.97 µg/mL (≈ 14.8 µM)
time up to which plasma PTX concentration stayed detectable ([5]; SD rats, intravenous injection, sampling to 120 h): 12 h
AUC(0-t) ([5]; SD, rat, plasma, iv): 2380 ± 276 ng·h/mL
MRT last ([5]; SD, rat, plasma, iv): 4.94 ± 0.653 h
Tmax ([5]; SD, rat, plasma, iv): 0.25 ± 0.02 h
Vd ([5]; SD, rat, plasma, iv): 54.5 ± 8.53 L/kg
clearance ([5]; SD, rat, plasma, iv): 57.2 mL/min/kg
half-life ([5]; SD, rat, plasma, iv): 11 ± 0.773 h
